From PubChem BioAssay
Inconclusive results are not listed.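 How the source made its calls, unless noted: active means RAM network inhibition above 8.4% in each of two replicates, 3 SD over the compound average; inconclusive means above 8.4% inhibition in only one replicate; inactive means 8.4% inhibition or less in each replicate.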

How the values were obtained:
[1] = S. cerevisiae growth inhibition in permissive medium (OD615), pilot counter-assay for S. cerevisiae lifespan shortening project, permissive growth control (AID 705;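 active means growth inhibition above 25% in both replicates, a cutoff set 3 SD above the mean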); settings: OD615, 24 h, at 10 µM, stronger effect = higher value
Method in brief: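 Material: engineered DeaD yeast; Compound: one dose 10 µM, DMSO 0.25% final; Detection: absorbance (optical density) at 615 nm; Buffer or medium: permissive raffinose/galactose medium; Timing: 24 h exposure, 30 °C.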

[2] = S. cerevisiae growth inhibition in restrictive medium, OD615, pilot screen, restrictive growth control, yeast lifespan reduction project (AID 706;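 active means growth inhibition above a set limit, 3 SD over mean compound inhibition, in both replicates, cut at about 43% in these data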;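 further: modified DeaD lifespan yeast strain shifted to restrictive glucose medium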); settings: OD615, 48 h, at 10 µM, stronger effect = higher value
Method in brief: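 Buffer or medium: restrictive glucose medium (CSMM-D); test system: modified S. cerevisiae; doses: single dose of 10 µM compound final, 0.25% DMSO; schedule: 48 h compound exposure at 30 °C; detection: absorbance (optical density) measured at 615 nm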

[3] = doxorubicin toxicity protection in MRP-1 cells – H69AR cells, CellTiter-Glo, duplicate, MRP-1 activator project, pilot screen (AID 807;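 active means viability increase at or above a cutoff of the median across tested compounds plus 3 SD, cut at about 8.5% in these data, passing the limit was not always enough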;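 further: compound pretreatment 18-22 h then 72 h combined with doxorubicin; 0% = doxorubicin alone and 100% = vehicle without doxorubicin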); settings: H69AR viability with doxorubicin, CellTiter-Glo luminescence; at 10 µM; stronger effect = higher value
[4] = viability of HCT116 without oncogenic beta-catenin – human colon tumor cells, pilot screen (AID 823;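 active means cell viability at or below a set limit in both duplicate runs, the limit being the all-compound median minus 4 SD, cut at about 23% in these data, passing the limit was not always enough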;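 further: 0% = wells killed by 20 µM Hyamine and 100% = untreated DMSO cell wells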); settings: HCT116 beta-catenin knockout viability, CellTiter-Glo, 60 h; at 10 µM; stronger effect = lower value
[5] = viability of PTEN-null HCT116 cells – cell-based, HCT116 clonal line, CellTiter-Glo, pilot screen (AID 824;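 active means viability at or below 27.92% in each of two runs, the all-compound median minus 4 SD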;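 further: 0% = 20 µM Hyamine control and 100% = vehicle cell control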); settings: HCT116 PTEN-deleted viability, 60 h, at 10 µM, stronger effect = lower value
[6] = RAM pathway blockade in budding yeast – dse1pr::URA3 reporter, 5-FOA selection, pilot screen (AID 869;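 active means inhibition over a set limit, the all-compound mean plus 3 SD, in both replicate runs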;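 further: 0% = DMSO wells with no growth and 100% = 10 µM 1-NA-PP1 with full growth; RAM network block rescues cells from 5-FOA so hits raise OD615 growth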); settings: S. cerevisiae dse1pr::URA3 5-FOA growth, OD615, 2 d; at 10 µM; stronger effect = higher value; strain carries analog-sensitive mutant Cbk1 kinase
[7] = RAM signaling pathway blockade in yeast – S. cerevisiae, Pdr1DBD-CYC8 efflux-inhibited sensitized strain, primary screen (AID 1298);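 further: 0% = DMSO untreated cells without growth and 100% = 10 µM 1-NA-PP1 full growth; higher means more yeast growth rescued from 5-FOA killing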; settings: S. cerevisiae cbk1-as DSE1-URA3 strain, 5-FOA growth OD615, 2 d; at 50 µM; stronger effect = higher value

CC(=O)Nc1nnc(SCc2cccc(F)c2)s1
inactive: growth inhibition [1] -1.17% | growth inhibition [2] -1.06% | viability increase [3] -0.12% | viability [4] 108% | viability [5] 104% | inhibition [6] 1.99% | RAM network inhibition [7] 4.84%

CN(c1ccccc1)S(=O)(=O)c1cccc(C(=O)N2CCN(c3ccccn3)CC2)c1
inactive: growth inhibition [1] 2.2% | growth inhibition [2] 4.43% | viability increase [3] -0.97% | viability [4] 81% | viability [5] 86.1% | inhibition [6] -0.145% | RAM network inhibition [7] -1.92%

CCN(CC)C(=O)CN(Cc1ccccc1)S(=O)(=O)c1ccc(F)cc1
inactive: growth inhibition [1] -8.49% | growth inhibition [2] -11.4% | viability increase [3] -0.99% | viability [4] 93.8% | viability [5] 97.5% | inhibition [6] 1.32% | RAM network inhibition [7] 2.88%

COc1cc(NC(=O)Cn2ncc3c2-c2ccccc2OC3)cc(OC)c1OC
inactive: growth inhibition [1] -6.13% | growth inhibition [2] 6.98% | viability increase [3] -3.04% | viability [4] 86.6% | viability [5] 83.5% | inhibition [6] 2.05% | RAM network inhibition [7] 2.19%

COc1ccc(N2C(=O)C3CCCN3C2c2ccccc2OC)cc1 (stereo not drawn)
inactive: growth inhibition [1] 2.4% | growth inhibition [2] -3.83% | viability increase [3] -3.2% | viability [4] 103% | viability [5] 97.4% | inhibition [6] 0.02% | RAM network inhibition [7] 0.12%

CCCOc1ccc(C2c3c(oc4cc(C)c(C)cc4c3=O)C(=O)N2CCCN(C)C)cc1OCC (stereo not drawn)
inactive: growth inhibition [1] -10.6% | growth inhibition [2] -3.15% | viability increase [3] -3.29% | viability [4] 102% | viability [5] 97.7% | inhibition [6] 3.69% | RAM network inhibition [7] -0.16%

Cc1nnc(Sc2nc3c(c(=O)[nH]c(=O)n3C)n2CCCc2ccccc2)s1
inactive: growth inhibition [1] -8.19% | growth inhibition [2] -13.4% | viability increase [3] -2.42% | viability [4] 95.1% | viability [5] 94.7% | inhibition [6] 1.21% | RAM network inhibition [7] 2.87%

Cc1ccc(CCN2CC(C(=O)NCCCN3CCN(C)CC3)CC2=O)cc1 (stereo not drawn)
inactive: growth inhibition [1] 1.07% | growth inhibition [2] -3.19% | viability increase [3] -2.38% | viability [4] 75.9% | viability [5] 92.8% | inhibition [6] -0.675% | RAM network inhibition [7] 1.23%

O=C(Cn1ncc2c(=O)oc3ccccc3c21)N1CCc2ccccc2C1
inactive: growth inhibition [1] -12.5% | growth inhibition [2] -12.7% | viability increase [3] -1.69% | viability [4] 103% | viability [5] 94.7% | inhibition [6] 0.645% | RAM network inhibition [7] -0.07%

CCOc1cccc(-c2nc(C(N)=O)c3[nH]c(=O)n(-c4cccc(Cl)c4)c3n2)c1O
inactive: growth inhibition [1] -2.52% | growth inhibition [2] -7.1% | viability increase [3] -2.06% | viability [4] 101% | viability [5] 93.1% | inhibition [6] 0.85% | RAM network inhibition [7] 2.67%

COc1cccc(C(=O)Nc2cc(=O)n(C)c(=O)n2C)c1
inactive: growth inhibition [1] -11% | growth inhibition [2] -8.35% | viability increase [3] -2.05% | viability [4] 103% | viability [5] 97.4% | inhibition [6] 2.98% | RAM network inhibition [7] 2.08%

N#CCCn1c(C(C#N)(CCC#N)CCC#N)nc2ccccc21
inactive: growth inhibition [1] 5.8% | growth inhibition [2] 5.04% | viability increase [3] -0.72% | viability [4] 96.5% | viability [5] 99.4% | inhibition [6] 1.6% | RAM network inhibition [7] 1.63%

CCN(CC)CC(=O)Nc1cc(C)c2c(=O)oc3ccccc3c2n1
inactive: growth inhibition [1] -15.1% | growth inhibition [2] -19.2% | viability increase [3] -3.1% | viability [4] 96.1% | viability [5] 91.6% | inhibition [6] 1.04% | RAM network inhibition [7] 6.81%

CN(C)C=NC(=O)/C(C#N)=C1\CCc2ccccc2N1
inactive: growth inhibition [1] -9.21% | growth inhibition [2] -2.15% | viability increase [3] -2.2% | viability [4] 95.2% | viability [5] 92.5% | inhibition [6] 0.705% | RAM network inhibition [7] 6.77%

O=C(NCc1ccco1)c1ccc2c(c1)N(Cc1ccccc1)C(=O)CS2=O (stereo not drawn)
inactive: growth inhibition [1] -4.13% | growth inhibition [2] 3.41% | viability increase [3] 3.66% | viability [4] 97.8% | viability [5] 82.6% | inhibition [6] 0.885% | RAM network inhibition [7] 1.29%

COc1ccccc1NC(=O)Cn1c(=O)n2nc(C)nc2c2ccccc21
inactive: growth inhibition [1] -11% | growth inhibition [2] -16.9% | viability increase [3] -4.08% | viability [4] 102% | viability [5] 90.3% | inhibition [6] 1.47% | RAM network inhibition [7] 2.31%

O=C(COC(=O)c1cccs1)Nc1ccccc1
inactive: growth inhibition [1] -5.3% | growth inhibition [2] 0.975% | viability increase [3] -0.14% | viability [4] 96.7% | viability [5] 97.1% | inhibition [6] 1.56% | RAM network inhibition [7] 0.11%

O=C1CN(C(=O)c2ccc(Br)o2)C(c2ccccc2)c2cc(F)ccc2N1 (stereo not drawn)
inactive: growth inhibition [1] -12.5% | growth inhibition [2] -28% | viability increase [3] -5.91% | viability [4] 84.9% | viability [5] 78.7% | inhibition [6] 1.08% | RAM network inhibition [7] 2.36%

CCCCn1c(CCNC(=O)CC)nc2ccccc21
inactive: growth inhibition [1] -8.93% | growth inhibition [2] -5.17% | viability increase [3] -1.11% | viability [4] 98.8% | viability [5] 101% | inhibition [6] 1.86% | RAM network inhibition [7] 5.26%

Cc1cc(N2CCN(C(=O)c3ccco3)CC2)n2nc(C)nc2n1
inactive: growth inhibition [1] -6.63% | growth inhibition [2] 5.6% | viability increase [3] -3.61% | viability [4] 95.5% | viability [5] 98.2% | inhibition [6] 0.95% | RAM network inhibition [7] -0.63%

COc1ccc(C)cc1NC(=O)c1ccoc1C
inactive: growth inhibition [1] -1.21% | growth inhibition [2] 4.09% | viability increase [3] 0.93% | viability [4] 99.5% | viability [5] 87.8% | inhibition [6] 0.62% | RAM network inhibition [7] 7.87%

O=C1c2ccccc2NC(c2ccc3c(c2)OCCO3)N1c1ccc2c(c1)OCCO2 (stereo not drawn)
inactive: growth inhibition [1] -5.15% | growth inhibition [2] 6.69% | viability increase [3] -2.17% | viability [4] 90.5% | viability [5] 79.5% | inhibition [6] 0.615% | RAM network inhibition [7] 0.98%

CC(=O)NC(CCS(C)(=O)=O)C(=O)Nc1cc(Cl)ccc1Cl (stereo not drawn)
inactive: growth inhibition [1] -14.6% | growth inhibition [2] -17.2% | viability increase [3] 0.37% | viability [4] 105% | viability [5] 92% | inhibition [6] 2.08% | RAM network inhibition [7] 2.67%

O=C(COc1ccccc1Br)NCc1ccco1
inactive: growth inhibition [1] 2.92% | growth inhibition [2] 8.48% | viability increase [3] -3.54% | viability [4] 97% | viability [5] 102% | inhibition [6] 1.51% | RAM network inhibition [7] 3.3%
